From ChEMBL document CHEMBL4364345, “Synthesis and evaluation of 1,3,4-oxadiazole derivatives for development as broad-spectrum antibiotics” (Bioorg Med Chem, 2019)

Tests used:
Enterococcus faecium [1] = experiment: Antimicrobial activity against Enterococcus faecium AUS0004 at 2 ug/disk incubated for 20 +/- 4 hrs by agar disk diffusion method; format: functional; conditions: read-out: DIZ
Listeria monocytogenes [2] = experiment: Antimicrobial activity against Listeria monocytogenes clinical isolate at 30 ug/disk incubated for 20 +/- 4 hrs by agar disk diffusion method; format: functional; conditions: read-out: DIZ
Clostridium perfringens = experiment: Antimicrobial activity against Clostridium perfringens clinical isolate at 50 ug/disk incubated for 20 +/- 4 hrs by agar disk diffusion method; format: functional; conditions: read-out: DIZ
Outline: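 Agar disk diffusion on MH agar with 5% horse blood (MHF), surface-seeded by swab from a 0.5 McFarland inoculum (about 10^8 CFU/ml). Cellulose discs received 10 μl of a 5 g/L DMSO solution (50 μg). A DMSO-only disc served as control. Anaerobic incubation at 35 ± 2 °C for 20 ± 4 h; growth-inhibition diameter measured in mm.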

Enterococcus faecium [3] = experiment: Antimicrobial activity against Enterococcus faecium HM1070 at 50 ug/disk incubated for 20 +/- 4 hrs by agar disk diffusion method; format: functional; conditions: read-out: DIZ
Outline: (§1)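 Agar disk diffusion on Mueller-Hinton agar swab-seeded from a 0.5 McFarland inoculum (about 10^8 CFU/ml). Cellulose discs got 50 μg compound (10 μl of 5 g/L in DMSO); a 10 μL DMSO disc was the control. Incubated aerobically at 35 ± 2 °C for 20 ± 4 h, then growth-inhibition diameters measured.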

Kocuria rhizophila = experiment: Antimicrobial activity against Kocuria rhizophila clinical isolate at 50 ug/disk incubated for 20 +/- 4 hrs by agar disk diffusion method; format: functional; conditions: read-out: DIZ; outline: as §1
Pseudomonas aeruginosa = experiment: Antimicrobial activity against Pseudomonas aeruginosa clinical isolate at 50 ug/disk incubated for 20 +/- 4 hrs by agar disk diffusion method; format: functional; conditions: read-out: DIZ; outline: as §1
Bacillus subtilis = experiment: Antimicrobial activity against Bacillus subtilis clinical isolate at 50 ug/disk incubated for 20 +/- 4 hrs by agar disk diffusion method; format: functional; conditions: read-out: DIZ; outline: as §1
Escherichia coli [4] = experiment: Antimicrobial activity against Escherichia coli ATCC 25922 at 50 ug/disk incubated for 20 +/- 4 hrs by agar disk diffusion method; format: functional; conditions: read-out: DIZ; outline: as §1
Bacteroides fragilis = experiment: Antimicrobial activity against Bacteroides fragilis ATCC 25285 at 50 ug/disk incubated for 20 +/- 4 hrs by agar disk diffusion method; format: functional; conditions: read-out: DIZ
Outline: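 Anaerobic disk diffusion: MH agar + 5% horse blood seeded from a 0.5 McFarland swab, with discs of 50 μg compound (10 μl of 5 g/L DMSO solution) and a DMSO control disc. Kept at 35 ± 2 °C under anaerobic conditions for 20 ± 4 h; inhibition diameters recorded.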

Enterococcus faecium [5] = experiment: Antimicrobial activity against Enterococcus faecium AUS0004 at 50 ug/disk incubated for 20 +/- 4 hrs by agar disk diffusion method; format: functional; conditions: read-out: DIZ; outline: as §1
Listeria monocytogenes [6] = experiment: Antimicrobial activity against Listeria monocytogenes clinical isolate at 50 ug/disk incubated for 20 +/- 4 hrs by agar disk diffusion method; format: functional; conditions: read-out: DIZ
Outline: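 Disk diffusion on MH agar with 5% horse blood, seeded by swab from a 0.5 McFarland suspension. Discs held 50 μg compound from a 5 g/L DMSO solution, with a DMSO-only control disc. Aerobic incubation at 35 ± 2 °C for 20 ± 4 h; inhibition zone diameter read.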

Streptococcus pyogenes = experiment: Antimicrobial activity against Streptococcus pyogenes clinical isolate at 50 ug/disk incubated for 20 +/- 4 hrs by agar disk diffusion method; format: functional; conditions: read-out: DIZ
Outline: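 Plates of MH + 5% horse blood were swabbed with a 0.5 McFarland inoculum and received discs with 50 μg compound (from 5 g/L in DMSO) plus a 10 μL DMSO control disc. Incubation at 35 ± 2 °C aerobically with 5% CO2 for 20 ± 4 h, then zone diameters measured.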

Enterobacter cloacae = experiment: Antimicrobial activity against Enterobacter cloacae clinical isolate at 50 ug/disk incubated for 20 +/- 4 hrs by agar disk diffusion method; format: functional; conditions: read-out: DIZ; outline: as §1
Klebsiella pneumoniae = experiment: Antimicrobial activity against Klebsiella pneumoniae clinical isolate at 50 ug/disk incubated for 20 +/- 4 hrs by agar disk diffusion method; format: functional; conditions: read-out: DIZ; outline: as §1
Staphylococcus aureus = experiment: Antimicrobial activity against Staphylococcus aureus ATCC 29213 at 50 ug/disk incubated for 20 +/- 4 hrs by agar disk diffusion method; format: functional; conditions: read-out: DIZ; outline: as §1
Escherichia coli [7] = experiment: Antimicrobial activity against Escherichia coli clinical isolate at 50 ug/disk incubated for 20 +/- 4 hrs by agar disk diffusion method; format: functional; conditions: read-out: DIZ; outline: as §1
Acinetobacter baumannii = experiment: Antimicrobial activity against Acinetobacter baumannii clinical isolate at 50 ug/disk incubated for 20 +/- 4 hrs by agar disk diffusion method; format: functional; conditions: read-out: DIZ; outline: as §1
Enterococcus faecalis [8] = experiment: Antimicrobial activity against Enterococcus faecalis ATCC 29212 at 50 ug/disk incubated for 20 +/- 4 hrs by agar disk diffusion method; format: functional; conditions: read-out: DIZ; outline: as §1
Enterococcus faecium [9] = experiment: Antimicrobial activity against Enterococcus faecium AUS0004 at 30 ug/disk incubated for 20 +/- 4 hrs by agar disk diffusion method; format: functional, organism-based
Enterococcus faecalis [10] = experiment: Antimicrobial activity against Enterococcus faecalis ATCC 29212 at 30 ug/disk incubated for 20 +/- 4 hrs by agar disk diffusion method; format: functional, organism-based
Listeria monocytogenes [11] = experiment: Antimicrobial activity against Listeria monocytogenes clinical isolate at 5 ug/disk incubated for 20 +/- 4 hrs by agar disk diffusion method; format: functional; conditions: read-out: DIZ
Enterococcus faecium [12] = experiment: Antimicrobial activity against Enterococcus faecium AUS0004 at 300 ug/disk incubated for 20 +/- 4 hrs by agar disk diffusion method; format: functional; conditions: read-out: DIZ
Enterococcus faecalis [13] = experiment: Antimicrobial activity against Enterococcus faecalis ATCC 29212 at 300 ug/disk incubated for 20 +/- 4 hrs by agar disk diffusion method; format: functional; conditions: read-out: DIZ
Listeria monocytogenes [14] = experiment: Antimicrobial activity against Listeria monocytogenes clinical isolate at 200 ug/disk incubated for 20 +/- 4 hrs by agar disk diffusion method; format: functional; conditions: read-out: DIZ
Enterococcus faecium [15] = experiment: Antimicrobial activity against Enterococcus faecium AUS0004 at 15 ug/disk incubated for 20 +/- 4 hrs by agar disk diffusion method; format: functional; conditions: read-out: DIZ
Enterococcus faecalis [16] = experiment: Antimicrobial activity against Enterococcus faecalis ATCC 29212 at 15 ug/disk incubated for 20 +/- 4 hrs by agar disk diffusion method; format: functional; conditions: read-out: DIZ
Enterococcus faecium [17] = experiment: Antimicrobial activity against Enterococcus faecium AUS0004 at 10 ug/disk incubated for 20 +/- 4 hrs by agar disk diffusion method; format: functional; conditions: read-out: DIZ
Enterococcus faecalis [18] = experiment: Antimicrobial activity against Enterococcus faecalis ATCC 29212 at 5 ug/disk incubated for 20 +/- 4 hrs by agar disk diffusion method; format: functional; conditions: read-out: DIZ
Enterococcus faecium [19] = experiment: Antimicrobial activity against Enterococcus faecium AUS0004 at 5 ug/disk incubated for 20 +/- 4 hrs by agar disk diffusion method; format: functional; conditions: read-out: DIZ

`CC1(C)S[C@@H]2[C@H](NC(=O)[C@H](N)c3ccccc3)C(=O)N2[C@H]1C(=O)O` [AMPICILLIN] was tested, and the zone of inhibition at 2 µg/disc (Enterococcus faecium [1]) was 6 mm.
Molecule `CO[C@@]1(NC(=O)[C@H](C(=O)O)c2ccc(O)cc2)C(=O)N2C(C(=O)O)=C(CSc3nnnn3C)CO[C@@H]21` has a zone of inhibition at 30 µg/disc (Listeria monocytogenes [2]) of 15 mm.
Molecule `O=C(Nc1nnc(-c2ccc(C(F)(F)F)cc2)o1)c1ccc(Cl)cc1` has a zone of inhibition at 50 µg/disc (Clostridium perfringens) of 6 mm, a zone of inhibition at 50 µg/disc (Enterococcus faecium [3]) of 11 mm and a zone of inhibition at 50 µg/disc (Kocuria rhizophila) of 14 mm. The zone of inhibition at 50 µg/disc (Pseudomonas aeruginosa) was 6 mm, the zone of inhibition at 50 µg/disc (Bacillus subtilis) was 13 mm and the zone of inhibition at 50 µg/disc (Escherichia coli [4]) was 6 mm. For the same molecule, the zone of inhibition at 50 µg/disc (Bacteroides fragilis) was 9 mm, the zone of inhibition at 50 µg/disc (Enterococcus faecium [5]) was 9 mm and the zone of inhibition at 50 µg/disc (Listeria monocytogenes [6]) was 16 mm. The zone of inhibition at 50 µg/disc (Streptococcus pyogenes) was 6 mm, the zone of inhibition at 50 µg/disc (Enterobacter cloacae) was 6 mm and the zone of inhibition at 50 µg/disc (Klebsiella pneumoniae) was 6 mm. It also gave a zone of inhibition at 50 µg/disc (Staphylococcus aureus) of 9 mm, a zone of inhibition at 50 µg/disc (Escherichia coli [7]) of 6 mm and a zone of inhibition at 50 µg/disc (Acinetobacter baumannii) of 6 mm. The zone of inhibition at 50 µg/disc (Enterococcus faecalis [8]) was 10 mm.
GENTAMICIN gave an inhibition zone (IZ) (Enterococcus faecium [9]) of 17 mm and an inhibition zone (IZ) (Enterococcus faecalis [10]) of 14 mm.
`CC1COc2c(N3CCN(C)CC3)c(F)cc3c(=O)c(C(=O)O)cn1c23` (centres undefined) [OFLOXACIN] was tested, and the zone of inhibition at 5 µg/disc (Listeria monocytogenes [11]) was 21 mm.
`CN[C@@H]1[C@H](O[C@H]2[C@H](O[C@H]3[C@H](O)[C@@H](O)[C@H](N=C(N)N)[C@@H](O)[C@@H]3N=C(N)N)O[C@@H](C)[C@]2(O)C=O)O[C@@H](CO)[C@H](O)[C@H]1O` [STREPTOMYCIN] gave a zone of inhibition at 300 µg/disc (Enterococcus faecium [12]) of 22 mm and a zone of inhibition at 300 µg/disc (Enterococcus faecalis [13]) of 16 mm.
Work on `C[C@@H]1O[C@@H]1P(=O)(O)O` [FOSFOMYCIN] yielded a zone of inhibition at 200 µg/disc (Listeria monocytogenes [14]) of 6 mm.
`CC[C@H]1OC(=O)[C@H](C)[C@@H](O[C@H]2C[C@@](C)(OC)[C@@H](O)[C@H](C)O2)[C@H](C)[C@@H](O[C@@H]2O[C@H](C)C[C@H](N(C)C)[C@H]2O)[C@](C)(O)C[C@@H](C)C(=O)[C@H](C)[C@@H](O)[C@]1(C)O` [ERYTHROMYCIN] gave a zone of inhibition at 15 µg/disc (Enterococcus faecium [15]) of 6 mm and a zone of inhibition at 15 µg/disc (Enterococcus faecalis [16]) of 20 mm.
In the case of `C[C@@H](O)[C@H]1C(=O)N2C(C(=O)O)=C(SCCNC=N)C[C@H]12` [IMIPENEM ANHYDROUS], the zone of inhibition at 10 µg/disc (Enterococcus faecium [17]) was 6 mm.
With `CO[C@H]1/C=C/O[C@@]2(C)Oc3c(C)c(O)c4c(O)c(c(/C=N/N5CCN(C)CC5)c(O)c4c3C2=O)NC(=O)/C(C)=C\C=C\[C@H](C)[C@H](O)[C@@H](C)[C@@H](O)[C@@H](C)[C@H](OC(C)=O)[C@@H]1C` [RIFAMPIN] the zone of inhibition at 5 µg/disc (Enterococcus faecalis [18]) was 21 mm and the zone of inhibition at 5 µg/disc (Enterococcus faecium [19]) was 9 mm.
